Calls of active or inactive are those of the source. The rule behind the calls is not given here.
How the values were obtained:
FaDu = experiment: Growth inhibition of human FADU cells at 30 uM after 96 hrs by SRB assay; format: functional, cell-based
In short: (§1)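 Same SRB set-up: RPMI 1640 with 10% FBS at 37 °C, 5% CO2, and a 96 h exposure starting 24 h after seeding (DMSO or DMF ≤0.5% final). Percent viable cells relative to untreated controls is read at 30 µM, the top concentration of the 0–30 µM dilution series. Cells were fixed with TCA, stained with SRB and read at 570 nm; ≥3 independent experiments.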

SW-1736 [1] = experiment: Growth inhibition of human SW1736 cells at 30 uM after 96 hrs by SRB assay; format: functional, cell-based; in short: as §1
HCT-116 [2] = experiment: Growth inhibition of human HCT116 cells at 30 uM after 96 hrs by SRB assay; format: functional, cell-based; in short: as §1
A-431 [3] = experiment: Growth inhibition of human A431 cells at 30 uM after 96 hrs by SRB assay; format: functional, cell-based; in short: as §1
8505C = experiment: Growth inhibition of human 8505C cells at 30 uM after 96 hrs by SRB assay; format: functional, cell-based; in short: as §1
A549 = experiment: Growth inhibition of human A549 cells at 30 uM after 96 hrs by SRB assay; format: functional, cell-based; in short: as §1
518A2 = experiment: Growth inhibition of human 518A2 cells at 30 uM after 96 hrs by SRB assay; format: functional, cell-based; in short: as §1
A2780 [4] = experiment: Growth inhibition of human A2780 cells at 30 uM after 96 hrs by SRB assay; format: functional, cell-based; in short: as §1
Homo sapiens = species on record: Homo sapiens; experiment: Growth inhibition of human Liposarcoma cells at 30 uM after 96 hrs by SRB assay; format: functional; in short: as §1
DLD-1 = experiment: Growth inhibition of human DLD1 cells at 30 uM after 96 hrs by SRB assay; format: functional, cell-based; in short: as §1
HCT-8 = experiment: Growth inhibition of human HCT8 cells at 30 uM after 96 hrs by SRB assay; format: functional, cell-based; in short: as §1
SW480 = experiment: Growth inhibition of human SW480 cells at 30 uM after 96 hrs by SRB assay; format: functional, cell-based; in short: as §1
HT-29 = experiment: Growth inhibition of human HT-29 cells at 30 uM after 96 hrs by SRB assay; format: functional, cell-based; in short: as §1
SW-1736 [5] = experiment: Cytotoxicity against human SW1736 cells after 96 hrs by SRB assay; format: functional, cell-based; settings: SW-1736, 96 h
In short: (§2)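 Monolayer cells grown in RPMI 1640 with 10% heat-inactivated FBS and penicillin/streptomycin at 37 °C, 5% CO2. Cells were seeded and, after 24 h, exposed to serial dilutions (0–30 µM; DMSO or DMF ≤0.5% final) for 96 h. They were then fixed with 10% TCA at 4 °C, stained with 0.4% SRB and dissolved in 10 mM Tris, with absorbance read at 570 nm. IC50 comes from semi-log dose–response curves of survival versus untreated controls, from ≥3 independent experiments.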

A-431 [6] = experiment: Cytotoxicity against human A431 cells after 96 hrs by SRB assay; format: functional, cell-based; settings: A-431, 96 h; in short: as §2
HCT-116 [7] = experiment: Cytotoxicity against human HCT116 cells after 96 hrs by SRB assay; format: functional, cell-based; settings: HCT-116, 96 h; in short: as §2
A253 = experiment: Growth inhibition of human A253 cells at 30 uM after 96 hrs by SRB assay; format: functional, cell-based; in short: as §1
A2780 [8] = experiment: Cytotoxicity against human A2780 cells after 96 hrs by SRB assay; format: functional, cell-based; settings: A2780, 96 h; in short: as §2

C=C(C)[C@@H]1CC[C@]2([C@@H]3O[C@@]34CCOC4=O)CC[C@]3(C)[C@H](CC[C@@H]4[C@@]5(C)CC[C@H](OC(C)=O)C(C)(C)[C@@H]5CC[C@]43C)[C@@H]12
growth inhibition (GI) (FaDu): inactive | growth inhibition (GI) (SW-1736 [1]): inactive | growth inhibition (GI) (HCT-116 [2]): inactive | growth inhibition (GI) (A-431 [3]): inactive | growth inhibition (GI) (8505C): inactive | growth inhibition (GI) (A549): inactive | growth inhibition (GI) (518A2): inactive | growth inhibition (GI) (A2780 [4]): inactive | growth inhibition (GI) (Homo sapiens): inactive | growth inhibition (GI) (DLD-1): inactive | growth inhibition (GI) (HCT-8): inactive | growth inhibition (GI) (SW480): inactive | growth inhibition (GI) (HT-29): inactive

C=C(C)[C@@H]1CC[C@]2(/C=C3\CCOC3=O)CC[C@]3(C)[C@H](CC[C@@H]4[C@@]5(C)CC[C@H](OC(C)=O)C(C)(C)[C@@H]5CC[C@]43C)[C@@H]12
growth inhibition (GI) (FaDu): inactive | IC50 (SW-1736 [5]): 18.8 µM | IC50 (A-431 [6]): 19.4 µM | IC50 (HCT-116 [7]): 13.9 µM | growth inhibition (GI) (A253): inactive | growth inhibition (GI) (8505C): inactive | growth inhibition (GI) (A549): inactive | growth inhibition (GI) (518A2): inactive | growth inhibition (GI) (A2780 [4]): inactive | growth inhibition (GI) (Homo sapiens): inactive | growth inhibition (GI) (DLD-1): inactive | growth inhibition (GI) (HCT-8): inactive | growth inhibition (GI) (SW480): inactive | growth inhibition (GI) (HT-29): inactive

C=C(C)[C@@H]1CC[C@]2([C@@H]3O[C@H]3C(=O)OC)CC[C@]3(C)[C@H](CC[C@@H]4[C@@]5(C)CC[C@H](OC(C)=O)C(C)(C)[C@@H]5CC[C@]43C)[C@@H]12
growth inhibition (GI) (FaDu): inactive | IC50 (SW-1736 [5]): 17.6 µM | growth inhibition (GI) (A-431 [3]): inactive | IC50 (HCT-116 [7]): 18.1 µM | growth inhibition (GI) (A253): inactive | growth inhibition (GI) (8505C): inactive | growth inhibition (GI) (A549): inactive | growth inhibition (GI) (518A2): inactive | growth inhibition (GI) (Homo sapiens): inactive | IC50 (A2780 [8]): 12.3 µM | growth inhibition (GI) (DLD-1): inactive | growth inhibition (GI) (HCT-8): inactive | growth inhibition (GI) (SW480): inactive | growth inhibition (GI) (HT-29): inactive

C=C(C)[C@@H]1CC[C@]2(/C=C/C(=O)OCC)CC[C@]3(C)[C@H](CC[C@@H]4[C@@]5(C)CC[C@H](OC(C)=O)C(C)(C)[C@@H]5CC[C@]43C)[C@@H]12
growth inhibition (GI) (FaDu): inactive | growth inhibition (GI) (SW-1736 [1]): inactive | growth inhibition (GI) (HCT-116 [2]): inactive | growth inhibition (GI) (A-431 [3]): inactive | growth inhibition (GI) (A253): inactive | growth inhibition (GI) (8505C): inactive | growth inhibition (GI) (A549): inactive | growth inhibition (GI) (518A2): inactive | growth inhibition (GI) (A2780 [4]): inactive | growth inhibition (GI) (Homo sapiens): inactive | growth inhibition (GI) (DLD-1): inactive | growth inhibition (GI) (HCT-8): inactive | growth inhibition (GI) (SW480): inactive | growth inhibition (GI) (HT-29): inactive

C=C(C)[C@@H]1CC[C@]2([C@@H]3O[C@@H]3C#N)CC[C@]3(C)[C@H](CC[C@@H]4[C@@]5(C)CC[C@H](OC(C)=O)C(C)(C)[C@@H]5CC[C@]43C)[C@@H]12
growth inhibition (GI) (FaDu): inactive | growth inhibition (GI) (SW-1736 [1]): inactive | growth inhibition (GI) (HCT-116 [2]): inactive | growth inhibition (GI) (A-431 [3]): inactive | growth inhibition (GI) (A253): inactive | growth inhibition (GI) (8505C): inactive | growth inhibition (GI) (A549): inactive | growth inhibition (GI) (518A2): inactive | growth inhibition (GI) (A2780 [4]): inactive | growth inhibition (GI) (Homo sapiens): inactive | growth inhibition (GI) (DLD-1): inactive | growth inhibition (GI) (HCT-8): inactive | growth inhibition (GI) (SW480): inactive | growth inhibition (GI) (HT-29): inactive

C=C(C)[C@@H]1CC[C@]2(/C=C/C(=O)OCC)CC[C@]3(C)[C@H](CC[C@@H]4[C@@]5(C)CC[C@H](OC)C(C)(C)[C@@H]5CC[C@]43C)[C@@H]12
growth inhibition (GI) (FaDu): inactive | growth inhibition (GI) (SW-1736 [1]): inactive | growth inhibition (GI) (HCT-116 [2]): inactive | growth inhibition (GI) (A-431 [3]): inactive | growth inhibition (GI) (A253): inactive | growth inhibition (GI) (8505C): inactive | growth inhibition (GI) (A549): inactive | growth inhibition (GI) (518A2): inactive | growth inhibition (GI) (A2780 [4]): inactive | growth inhibition (GI) (Homo sapiens): inactive | growth inhibition (GI) (DLD-1): inactive | growth inhibition (GI) (HCT-8): inactive | growth inhibition (GI) (SW480): inactive | growth inhibition (GI) (HT-29): inactive

C=C(C)[C@@H]1CC[C@]2([C@H](O)CC(=O)OCC)CC[C@]3(C)[C@H](CC[C@@H]4[C@@]5(C)CC[C@H](OC)C(C)(C)[C@@H]5CC[C@]43C)[C@@H]12
growth inhibition (GI) (FaDu): inactive | growth inhibition (GI) (SW-1736 [1]): inactive | growth inhibition (GI) (HCT-116 [2]): inactive | growth inhibition (GI) (A-431 [3]): inactive | growth inhibition (GI) (A253): inactive | growth inhibition (GI) (8505C): inactive | growth inhibition (GI) (A549): inactive | growth inhibition (GI) (518A2): inactive | growth inhibition (GI) (A2780 [4]): inactive | growth inhibition (GI) (Homo sapiens): inactive | growth inhibition (GI) (DLD-1): inactive | growth inhibition (GI) (HCT-8): inactive | growth inhibition (GI) (SW480): inactive | growth inhibition (GI) (HT-29): inactive

— ChEMBL document CHEMBL1159047, “Synthesis and biological evaluation of antitumour-active betulin derivatives” (Bioorg Med Chem, 2010)
